Columns and labels:
[1] = target: Protease (Human immunodeficiency virus 1) (UniProt Q9YQ12); test: Inhibition of recombinant HIV-1 protease at 50 nM
[2] = system: T1, Protease (Human T-cell leukemia virus type I), Q82134 [L40I]; test: Inhibition of HTLV-1 protease L40I mutant at 50 nM by fluorimetric assay
T1 sequence (whole entry): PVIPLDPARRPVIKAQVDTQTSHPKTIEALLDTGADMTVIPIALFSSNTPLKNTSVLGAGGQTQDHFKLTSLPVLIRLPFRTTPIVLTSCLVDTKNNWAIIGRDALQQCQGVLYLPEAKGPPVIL
Summary of the method: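 Recombinant L40I-mutant HTLV-I protease, mutation limits autoproteolysis; fluorescent substrate read-out. Test compound at 50 nM, percent inhibition from single determinations.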

Protease = Protease (Human T-cell leukemia virus type I, UniProt Q82134, L40I); test: Inhibition of HTLV-1 protease L40I mutant by fluorimetric assay
Summary of the method: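 Recombinant L40I-mutant HTLV-I protease, mutation limits autoproteolysis; fluorescent substrate cleavage. Percent inhibition measured singly at 1, 5, 10, 20, 50 and 100 nM test compound. IC50 read from fitted sigmoid plot, error range from RMSD of the plot.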

Protease (Human immunodeficiency virus 1), sequence (Q9YQ12 as listed by the source): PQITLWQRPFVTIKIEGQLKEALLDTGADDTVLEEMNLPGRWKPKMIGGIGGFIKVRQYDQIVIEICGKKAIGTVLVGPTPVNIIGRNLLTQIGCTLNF

| SMILES | inhibition [1] [%] | inhibition [2] [%] | IC50 (Protease) [nM] | INH [1] [nM] |
| --- | --- | --- | --- | --- |
| CCCC(=O)NC(C(=O)N[C@H](C(=O)N[C@@H](Cc1ccccc1)[C@H](O)C(=O)N1CSC(C)(C)[C@H]1C(=O)NCC(C)(C)C)C(C)(C)C)c1cc(F)c(F)c(F)c1 (stereo in doubt; 20a) [listing 1 of 2 here] | > 99 | 81 |  |  |
| CCCC(=O)NC(C(=O)N[C@H](C(=O)N[C@@H](Cc1ccccc1)[C@H](O)C(=O)N1CSC(C)(C)[C@H]1C(=O)NCC(C)(C)C)C(C)(C)C)c1cc(F)c(F)c(F)c1 (single isomer, unassigned; enantiomer b) | 80 | 20 |  |  |
| CCCC(=O)NC(C(=O)N[C@H](C(=O)N[C@@H](Cc1ccccc1)[C@H](O)C(=O)N1CSC(C)(C)[C@H]1C(=O)NCC(C)(C)C)C(C)(C)C)c1cc(F)c(F)c(F)c1 (stereo in doubt; 19a) [listing 1 of 2 here] | > 99 | 84 |  |  |
| CC(C)(C)CNC(=O)[C@H]1N(C(=O)[C@@H](O)[C@H](Cc2ccccc2)NC(=O)[C@@H](NC(=O)[C@H](O)c2ccccc2)C(C)(C)C)CSC1(C)C | 82 | 10 |  |  |
| CC(C)(C)CNC(=O)[C@H]1N(C(=O)[C@@H](O)[C@H](Cc2ccccc2)NC(=O)[C@@H](NC(=O)Cc2ccccc2)C(C)(C)C)CSC1(C)C | 22 | 8 |  |  |
| CC(C)(C)CNC(=O)[C@H]1N(C(=O)[C@@H](O)[C@H](Cc2ccccc2)NC(=O)[C@@H](NC(=O)C(C)(C)c2ccccc2)C(C)(C)C)CSC1(C)C | 80 | 4 |  |  |
| CCCC(=O)NC(C(=O)N[C@H](C(=O)N[C@@H](Cc1ccccc1)[C@H](O)C(=O)N1CSC(C)(C)[C@H]1C(=O)NCC(C)(C)C)C(C)(C)C)c1cc(F)c(F)c(F)c1 (stereo in doubt; 20a) [listing 2 of 2 here] |  |  | 11 |  |
| CC(C)(C)CNC(=O)[C@H]1N(C(=O)[C@@H](O)[C@H](Cc2ccccc2)NC(=O)[C@@H](NC(=O)[C@@H](N)C(C)(C)C)C(C)(C)C)CSC1(C)C | 95 | 19 |  |  |
| CC(C)(C)CNC(=O)[C@H]1N(C(=O)[C@@H](O)[C@H](Cc2ccccc2)NC(=O)[C@@H](NC(=O)C(=O)c2ccccc2)C(C)(C)C)CSC1(C)C | 76 | 33 |  |  |
| CCCC(=O)NC(C(=O)N[C@H](C(=O)N[C@@H](Cc1ccccc1)[C@H](O)C(=O)N1CSC(C)(C)[C@H]1C(=O)NCC(C)(C)C)C(C)(C)C)c1cc(F)c(F)c(F)c1 (stereo in doubt; 19a) [listing 2 of 2 here] |  |  | 13.2 |  |
| CCCC(=O)N[C@H](C(=O)N[C@H](C(=O)N[C@@H](Cc1ccccc1)[C@H](O)C(=O)N1CSC(C)(C)[C@H]1C(=O)NCC(C)(C)C)C(C)(C)C)c1ccccc1 |  | 93 | 6.4 | 99 |
| CC[C@H](C)[C@H](N)C(=O)N[C@H](C(=O)N[C@@H](Cc1ccccc1)[C@H](O)C(=O)N1CSC(C)(C)[C@H]1C(=O)NCC(C)(C)C)C(C)(C)C | 97 | 31 |  |  |
| CC(C)(C)CNC(=O)[C@H]1N(C(=O)[C@@H](O)[C@H](Cc2ccccc2)NC(=O)[C@@H](NC(=O)C(C(=O)OCc2ccccc2)c2ccccc2)C(C)(C)C)CSC1(C)C (mixture of isomers) | 34 | 26 |  |  |
| CC(C)(C)CNC(=O)[C@H]1N(C(=O)[C@@H](O)[C@H](Cc2ccccc2)NC(=O)[C@@H](NC(=O)[C@@H](N)Cc2ccccc2)C(C)(C)C)CSC1(C)C | > 99 | 28 |  |  |
| CC(C)(C)CNC(=O)[C@H]1N(C(=O)[C@@H](O)[C@H](Cc2ccccc2)NC(=O)[C@@H](NC(=O)C2CCCCN2)C(C)(C)C)CSC1(C)C (single isomer, unassigned; enantiomer b) | 54 | 11 |  |  |
| CC(C)(C)CNC(=O)[C@H]1N(C(=O)[C@@H](O)[C@H](Cc2ccccc2)NC(=O)[C@@H](NC(=O)C2CCCCN2)C(C)(C)C)CSC1(C)C (stereo in doubt; 14a) | 93 | 24 |  |  |
| CC(C)(C)CNC(=O)[C@H]1N(C(=O)[C@@H](O)[C@H](Cc2ccccc2)NC(=O)[C@@H](NC(=O)[C@@H](N)C2CCCCC2)C(C)(C)C)CSC1(C)C | 99 | 65 | 35.8 |  |
| CCCC(=O)N[C@H](C(=O)N[C@H](C(=O)N[C@@H](Cc1ccccc1)[C@H](O)C(=O)N1CSC(C)(C)[C@H]1C(=O)NCC(C)(C)C)C(C)(C)C)[C@@H](C)CC | 95 | 86 | 6.1 |  |
| CC(C)(C)CNC(=O)[C@H]1N(C(=O)[C@@H](O)[C@H](Cc2ccccc2)NC(=O)[C@@H](NC(=O)[C@@H](N)c2ccccc2)C(C)(C)C)CSC1(C)C | > 99 | 69 | 37 |  |
| CC(C)[C@H](N)C(=O)N[C@H](C(=O)N[C@@H](Cc1ccccc1)[C@H](O)C(=O)N1CSC(C)(C)[C@H]1C(=O)NCC(C)(C)C)C(C)(C)C | 96 | 26 |  |  |
| CC(C)(C)CNC(=O)[C@H]1N(C(=O)[C@@H](O)[C@H](Cc2ccccc2)NC(=O)[C@@H](NC(=O)[C@@H](O)c2ccccc2)C(C)(C)C)CSC1(C)C | 92 | 43 |  |  |
| CCCC(=O)NC(C(=O)N[C@H](C(=O)N[C@@H](Cc1ccccc1)[C@H](O)C(=O)N1CSC(C)(C)[C@H]1C(=O)NCC(C)(C)C)C(C)(C)C)c1cc(F)c(F)c(F)c1 (stereo in doubt; 19b) | 68 | 18 |  |  |
